Experimental data gathered from unrelated publications.
Lines come from different studies, so protocols differ.
Cell line: K562
Observed: cell growth or viability

| SMILES | test | setting | IC50 |
| --- | --- | --- | --- |
| CC(=O)O[C@H](C)C(=O)CCCCCCC(=O)Nc1ccccc1 | thymidine uptake |  | > 100 µM |
| CC(C)[C@H](N)C(=O)N1CCC[C@H]1B(O)O | ATP luminescence | 48 h | > 60 µM |
| CN1c2ccccc2C(=O)N2[C@H](C(=O)Nc3ccc(C(=O)Nc4ccccc4N)cc3)Cc3c([nH]c4ccccc34)[C@@H]12 |  |  | 1.9 µM |
| c1ccc(-c2n[nH]cc2-c2ccnc(-c3ccc(OCCn4ccnc4)cc3)c2)nc1 | XTT | 72 h | 20 µM |
| CC(=O)OCCC1=CC2C=CC=CC1C2C1CCCCC1=O (centres unmarked) | flow cytometry |  | 0.039 µM |
| COc1cc(Nc2nccc(-c3cnn4nc(OC)ccc34)n2)cc(C(F)(F)F)c1 | ATP luminescence |  | 0.26 µM |
| C[C@@H](O)C(=O)CCCCCCC(=O)Nc1ccccc1 | thymidine uptake |  | 62.5 µM |
| CCOC(=O)CCC1=CC2C=CC=CC1C2C1CCCCC1=O (centres unmarked) | flow cytometry |  | 0.021 µM |
| CC[C@@H](C)[C@H](N)C(=O)N1Cc2ccccc2C1 | ATP luminescence |  | > 60 µM |
| O=C1CCCCC1C1C2C=CC=CC1/C(=C/Cc1ccccc1)C2 (centres unmarked) | flow cytometry |  | 0.038 µM |
| COc1ccc(/C=C\c2cc(OC)c(OC)c(OC)c2)cc1O |  |  | 0.005 µM |
| C#CCSc1nc(Sc2nnnn2-c2ccccc2)c2nnn(Cc3ccc(OC)cc3)c2n1 | MTS | 6 days | 7.24 µM |
| N#CCCC1=CC2C=CC=CC1C2C1CCCCC1=O (centres unmarked) | flow cytometry |  | 0.057 µM |
| CCCON(Cc1ccc(C(=O)NO)cc1)C(=O)Nc1ccccc1 | ATP luminescence | 72 h | 1.77 µM |
| Cc1c(O)c(=O)ccn1CCO | MTT | 72 h | ≥ 100 µM |
| CCCCC1=CC2C=CC=CC1C2C1CCCCC1=O (centres unmarked) | flow cytometry |  | 0.029 µM |
| O=C1NCCc2[nH]c(-c3ccncc3)cc21 |  |  | > 10 µM |
